Results taken from ChEMBL document CHEMBL4400507, “Discovery of Novel Transient Receptor Potential Vanilloid 4 (TRPV4) Agonists as Regulators of Chondrogenic Differentiation: Identification of Quinazolin-4(3 H)-ones and in Vivo Studies on a Surgically Induced Rat Model of Osteoarthritis” (J Med Chem, 2019).
≈ marks a conversion by molar mass, not a printed value. Calls of active or inactive are those of the source. No cut-off for these calls is given here.

Legend:
[1] = molecular target: T1, Transient receptor potential cation channel subfamily V member 4 (Homo sapiens, UniProt Q9HBA0); experiment: Agonist activity at recombinant human TRPV4 expressed in […] cells by SOX9 luciferase reporter gene assay; type: cell-based
T1 sequence (Q9HBA0 whole entry): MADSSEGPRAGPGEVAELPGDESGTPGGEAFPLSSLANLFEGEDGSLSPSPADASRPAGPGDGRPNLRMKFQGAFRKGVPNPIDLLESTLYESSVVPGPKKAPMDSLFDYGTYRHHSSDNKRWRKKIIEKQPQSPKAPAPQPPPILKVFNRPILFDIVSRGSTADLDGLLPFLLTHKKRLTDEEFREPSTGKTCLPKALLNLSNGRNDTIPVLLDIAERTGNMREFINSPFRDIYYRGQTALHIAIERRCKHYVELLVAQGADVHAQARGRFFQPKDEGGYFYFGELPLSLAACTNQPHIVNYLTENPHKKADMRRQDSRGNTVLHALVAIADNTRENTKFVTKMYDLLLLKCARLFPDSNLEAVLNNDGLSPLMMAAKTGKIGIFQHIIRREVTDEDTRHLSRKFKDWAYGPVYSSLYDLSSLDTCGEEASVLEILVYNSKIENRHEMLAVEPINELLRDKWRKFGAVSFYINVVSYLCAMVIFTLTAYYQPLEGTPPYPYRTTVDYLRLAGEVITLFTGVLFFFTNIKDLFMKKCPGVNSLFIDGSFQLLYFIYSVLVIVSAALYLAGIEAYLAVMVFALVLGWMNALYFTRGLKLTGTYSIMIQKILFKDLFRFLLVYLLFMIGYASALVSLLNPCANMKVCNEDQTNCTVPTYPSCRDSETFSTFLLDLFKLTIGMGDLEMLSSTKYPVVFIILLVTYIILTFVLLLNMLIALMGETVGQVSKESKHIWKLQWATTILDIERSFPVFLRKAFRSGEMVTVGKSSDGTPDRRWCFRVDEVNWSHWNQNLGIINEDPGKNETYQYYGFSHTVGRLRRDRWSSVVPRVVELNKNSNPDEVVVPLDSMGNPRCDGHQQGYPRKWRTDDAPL
Summary of the method: (§1)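 ATDC5 cells stably carrying a SOX9 reporter gene construct and human TRPV4 (pcDNA3.1) were seeded at 2.0 × 10^4 cells/well and treated with compound. Luciferase luminescence was measured the next day.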

[2] = molecular target: T1, Transient receptor potential cation channel subfamily V member 4; experiment: Agonist activity at recombinant human TRPV4 expressed in HEK293 cells assessed as increase in intracellular calcium level after 30 mins by Fura-2 AM/Pluronic F-127 probe based fluorescence assay; type: cell-based
Summary of the method: (§2)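 HEK293 cells transiently expressing human TRPV4 were loaded with 5 µM Fura-2 AM plus 0.2% Pluronic F-127 for 30 min at 37 °C in HEPES buffer (pH 7.4, 1.8 mM CaCl2, 0.1% BSA). They were then washed and resuspended. Intracellular Ca2+ was read by Fura-2 ratio imaging (excitation 340/380 nm, emission 510 nm).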

[3] = molecular target: Transient receptor potential cation channel subfamily V member 1 (Homo sapiens) (UniProt Q8NER1); experiment: Agonist activity at human TRPV1 assessed as increase in intracellular calcium level at 10 uM relative to control; type: cell-based
Transient receptor potential cation channel subfamily V member 1 (Homo sapiens), sequence (Q8NER1 whole entry): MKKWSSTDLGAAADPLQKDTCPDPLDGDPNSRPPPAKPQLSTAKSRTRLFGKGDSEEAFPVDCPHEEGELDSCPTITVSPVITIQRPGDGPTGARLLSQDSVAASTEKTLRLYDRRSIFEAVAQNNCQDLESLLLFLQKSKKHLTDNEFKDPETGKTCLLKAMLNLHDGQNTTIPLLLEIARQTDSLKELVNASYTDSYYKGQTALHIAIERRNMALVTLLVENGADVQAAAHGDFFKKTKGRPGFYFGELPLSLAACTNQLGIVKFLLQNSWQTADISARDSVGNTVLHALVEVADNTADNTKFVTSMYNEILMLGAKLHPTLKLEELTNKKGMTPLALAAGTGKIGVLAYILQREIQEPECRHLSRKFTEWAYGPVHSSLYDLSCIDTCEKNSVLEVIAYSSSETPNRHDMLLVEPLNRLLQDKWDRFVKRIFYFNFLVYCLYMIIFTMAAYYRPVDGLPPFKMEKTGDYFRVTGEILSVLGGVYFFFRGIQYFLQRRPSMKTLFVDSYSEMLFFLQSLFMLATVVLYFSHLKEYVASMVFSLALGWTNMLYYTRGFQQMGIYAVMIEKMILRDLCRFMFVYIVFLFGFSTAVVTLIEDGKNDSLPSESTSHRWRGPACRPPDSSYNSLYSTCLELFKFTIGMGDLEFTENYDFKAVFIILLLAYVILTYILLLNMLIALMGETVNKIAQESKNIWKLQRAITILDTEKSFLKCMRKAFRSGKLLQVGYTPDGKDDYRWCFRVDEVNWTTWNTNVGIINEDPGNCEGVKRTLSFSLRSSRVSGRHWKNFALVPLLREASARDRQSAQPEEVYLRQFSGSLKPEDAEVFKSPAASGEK

[4] = Solubility of the compound in saline; type: physicochemical
[5] = Protein binding in plasma (unknown origin); type: ADME, cell-free
HL-60 = experiment: Cytotoxicity against human HL60 cells assessed as reduction in cell viability; type: cell-based
Summary of the method: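 HL-60 cell viability measured with an ATP-based assay.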

[6] = Genotoxicity in Salmonella typhimurium by Ames test; type: toxicity; settings: salmonella enterica subsp. enterica serovar typhimurium
[7] = molecular target: T1, Transient receptor potential cation channel subfamily V member 4; experiment: Agonist activity at recombinant human TRPV4 expressed in […] cells at 10 uM by SOX9 luciferase reporter gene assay; type: cell-based; summary of the method: as §1
Homo sapiens [8] = species on record: Homo sapiens; experiment: Induction of chondrogenesis in normal human articular chondrocytes at 500 nM preincubated for 30 mins followed by medium replacement and measured after 3 days by Alcian blue-staining based assay; type: functional, cell-based
Summary of the method: (§3)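 Normal human articular chondrocytes were stimulated with agonist for 30 min, then the medium was replaced. After 3 days' culture, cells were fixed in 95% methanol and stained overnight with 0.1% Alcian blue 8GS in 0.1 N HCl. Dye was extracted with 6 M guanidine-HCl for 2 h at room temperature and read at OD 600 nm.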

Homo sapiens [9] = species on record: Homo sapiens; experiment: Induction of chondrogenesis in normal human articular chondrocytes at <500 nM preincubated for 30 mins followed by medium replacement and measured after 3 days by Alcian blue-staining based assay; type: functional, cell-based; summary of the method: as §3
Homo sapiens [10] = species on record: Homo sapiens; experiment: Induction of chondrogenesis in normal human articular chondrocytes at 62.5 to 1000 nM preincubated for 30 mins followed by medium replacement and measured after 3 days by Alcian blue-staining based assay; type: functional, cell-based
Summary of the method: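 Normal human articular chondrocytes were exposed to agonist for 30 min, then the medium was replaced and the cells cultured 3 days. They were fixed in 95% methanol and stained overnight with 0.1% Alcian blue in 0.1 N HCl. Dye was extracted with 6 M guanidine-HCl for 2 h at room temperature, and OD was read at 600 nm.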

Homo sapiens [11] = species on record: Homo sapiens; experiment: Induction of chondrogenesis in normal human articular chondrocytes at 62.5 nM preincubated for 30 mins followed by medium replacement and measured after 3 days by Alcian blue-staining based assay; type: functional, cell-based; summary of the method: as §3
Rattus norvegicus [12] = experiment: Anti-osteoarthritis activity in Sprague-Dawley rat model of medial meniscal tear-induced osteoarthritis assessed as decrease in length of damage area at 5 to 10 uM administered intra-articularly into operated knee twice per week for 3 consecutive weeks and measured at week 4; type: functional, organism-based
Summary of the method: (§4)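 Male Sprague-Dawley rats, 8 weeks old. Medial meniscus cut through to mimic a complete tear. One week after surgery, rats were grouped by body weight: sham, MT vehicle, 5 μM, 10 μM. 50 µL saline or drug was injected intra-articularly into the operated knee twice weekly for 3 weeks, and knees were harvested at week 4. Sections of 5 μm were stained with safranin-O/Fast Green, and damaged width on the medial tibial plateau was measured by micrometer. Analysis by Dunnett's test; n = 5–15 per group.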

Rattus norvegicus [13] = experiment: Bone anabolic effect in Sprague-Dawley rat model of medial meniscal tear-induced osteoarthritis assessed as induction of new extracellular matrix generation at 10 uM administered intra-articularly into operated knee twice per week for 3 consecutive weeks and measured at week 4 by safranin-O/Fast Green staining-based microscopic analysis; type: functional, organism-based
Rattus norvegicus [14] = experiment: Induction of aggrecan mRNA expression in Sprague-Dawley rat model of medial meniscal tear-induced osteoarthritis at 5 to 10 uM administered intra-articularly into operated knee twice per week for 3 consecutive weeks measured after 21 days by RT-qPCR analysis; type: functional, organism-based
Rattus norvegicus [15] = experiment: Induction of SOX9 mRNA expression in Sprague-Dawley rat model of medial meniscal tear-induced osteoarthritis at 5 to 10 uM administered intra-articularly into operated knee twice per week for 3 consecutive weeks measured after 21 days by RT-qPCR analysis; type: functional, organism-based
Rattus norvegicus [16] = experiment: Anti-osteoarthritis activity in Sprague-Dawley rat model of medial meniscal tear-induced osteoarthritis assessed as reduction in erosion of tibial plateau cartilage at 5 to 10 uM administered intra-articularly into operated knee twice per week for 3 consecutive weeks and measured at week 4; type: functional, organism-based; summary of the method: as §4
[17] = Toxicity in Sprague-Dawley rat model of medial meniscal tear-induced osteoarthritis assessed as death at 5 to 10 uM administered intra-articularly into operated knee twice per week for 3 consecutive weeks and measured at week 4; settings: in vivo, other
Summary of the method: (§5)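 Eight-week-old male SD rats, housed singly, had the medial meniscus cut. One week later they were grouped by body weight. The operated knee received 50 µL saline or 0, 5 or 10 µM solution intra-articularly twice weekly for 3 weeks, starting 1 week post-surgery. Deaths and systemic signs were checked by gross visual inspection, and final body weights were recorded. Rats were euthanized at week 4.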

[18] = Systemic toxicity in Sprague-Dawley rat model of medial meniscal tear-induced osteoarthritis at 5 to 10 uM administered intra-articularly into operated knee twice per week for 3 consecutive weeks and measured at week 4; settings: in vivo, other; summary of the method: as §5
[19] = Toxicity in Sprague-Dawley rat model of medial meniscal tear-induced osteoarthritis assessed as effect on body weight at 5 to 10 uM administered intra-articularly into operated knee twice per week for 3 consecutive weeks and measured at week 4; settings: in vivo, other; summary of the method: as §5
[20] = Drug level in rat synovial fluid lavage dosed directly in to knee joints and measured after 30 mins by LC-MS method; type: ADME, organism-based; settings: in vivo, other, 0.5 h
Summary of the method: (§6)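 Normal rats received an intra-articular knee injection. After euthanasia the joint was washed with saline and the synovial fluid lavage collected. Compound was quantified by LC-MS/MS and converted to joint concentration using the ratio of total protein in the lavage. Quantitation limits were 0.3–1 nmol/L.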

[21] = Drug level in rat synovial fluid lavage dosed directly in to knee joints and measured within 30 mins by LC-MS method; type: ADME, organism-based; settings: in vivo, other, 0.5 h; summary of the method: as §6
[22] = molecular target: T1, Transient receptor potential cation channel subfamily V member 4; experiment: Agonist activity at recombinant human TRPV4 expressed in HEK293 cells assessed as increase in intracellular calcium level at 10 uM after 30 mins by Fura-2 AM/Pluronic F-127 probe based fluorescence assay relative to control; type: cell-based; summary of the method: as §2

| Activity [7] | SMILES | ECmax [1] | EC50 [2] | also measured |
| --- | --- | --- | --- | --- |
|  | CN1CCN(c2nc3c(F)cccc3c(=O)n2-c2ccc(OC3CCOCC3)cc2)CC1 | 2500 nM | 870 nM | Activity [3]: 8.7%; solubility [4]: 1110 µg/mL (≈ 2520 µM); fraction unbound [5]: 0.297 |
|  | CN1CCN(c2nc3c(F)cccc3c(=O)n2-c2ccc(Oc3ccc(F)cc3)cc2)CC1 [listing 1 of 2 here] |  | 60 nM | solubility [4]: 743 µg/mL (≈ 1660 µM); Activity (HL-60): Non-Toxic; Activity [6]: Non-Toxic |
| 2.2% | CCOC(=O)c1ccc(-n2c(N3CCC(N(C)C)C3)nc3c(F)cccc3c2=O)cc1 (stereo not drawn) |  |  |  |
|  | CC(C)C[C@H](NC(=O)c1cc2ccccc2s1)C(=O)NCCCN(C)S(=O)(=O)c1ccc(Cl)cc1Cl | 312 nM | 740 nM | Activity (Homo sapiens [8]): Active; Activity (Homo sapiens [9]): inactive; solubility [4]: 3.6 µg/mL (≈ 6.31 µM) |
|  | CN1CCN(c2nc3c(F)cccc3c(=O)n2-c2ccc(C(F)(F)F)cc2)CC1 | 2500 nM | 1440 nM |  |
| 0.9% | CC(C)C[C@H]1CN(c2nc3cc(F)ccc3c(=O)n2-c2ccc(C(F)(F)F)cc2)CCN1C |  |  |  |
| 0.3% | CCOC(=O)c1ccc(-n2c(N(C)C3CCN(C)C3)nc3c(F)cccc3c2=O)cc1 (stereo not drawn) |  |  |  |
| 5% | CN1CCN(c2nc3cc(F)ccc3c(=O)n2-c2ccc(C(F)(F)F)cc2)CC1(C)C | 10000 nM | > 30000 nM |  |
|  | CC(C)C[C@H](NC(=O)c1cc2ccccc2s1)C(=O)N1CCN(C(=O)[C@H](CO)NS(=O)(=O)c2ccc(Cl)cc2Cl)CC1 |  | 49 nM |  |
|  | CN1CCN(c2nc3c(F)cccc3c(=O)n2-c2ccc(SC(F)(F)F)cc2)CC1 | 156 nM | 200 nM | Activity [3]: 3.1%; Activity (Homo sapiens [10]): Active; solubility [4]: 952 µg/mL (≈ 2170 µM) |
|  | CN1CCN(c2nc3cc(F)ccc3c(=O)n2-c2ccc(OC(F)(F)F)cc2)CC1 | 625 nM | 663 nM | Activity [3]: 6.2% |
| 7.8% | CCOC(=O)c1ccc(-n2c(N3CCN(C)CC3)nc3c(Br)cccc3c2=O)cc1 |  |  |  |
|  | CN1CCN(c2nc3c(F)cccc3c(=O)n2-c2ccc(OC(F)(F)F)cc2)CC1 | 625 nM | 280 nM | Activity [3]: 2.2%; solubility [4]: 951 µg/mL (≈ 2250 µM) |
|  | CN1CCN(c2nc3cccc(F)c3c(=O)n2-c2ccc(OC(F)(F)F)cc2)CC1 | 1250 nM | 1180 nM | Activity [3]: 3.7% |
|  | CN1CCN(c2nc3c(F)cccc3c(=O)n2-c2ccc(Oc3ccc(F)cc3)cc2)CC1 [listing 2 of 2 here] | 20 nM |  | Activity (Homo sapiens [11]): Active; Activity [3]: 0.6%; Activity (Homo sapiens [10]): Active; Activity (Rattus norvegicus [12]): Dose-dependent effect; Activity (Rattus norvegicus [13]): Active; Activity (Rattus norvegicus [14]): Dose-dependent effect; Activity (Rattus norvegicus [15]): Dose-dependent effect; Activity (Rattus norvegicus [16]): Dose-dependent effect |
|  | CN1CCN(c2nc3c(F)cccc3c(=O)n2-c2ccc(Oc3ccc(F)cc3)cc2)CC1.Cl |  |  | Activity [17]: Non-Toxic; Activity [18]: Non-Toxic; Activity [19]: Non-Toxic; Drug uptake [20]: Not Active; Drug uptake [21]: Active |
|  | CN1CCN(c2nc3c(F)cccc3c(=O)n2-c2ccc(Oc3ccccc3)cc2)CC1 | 39 nM | 125 nM | Activity [3]: 0.6%; solubility [4]: 745 µg/mL (≈ 1730 µM) |
|  | CC(C)c1ccc(-n2c(N3CCN(C)CC3)nc3c(F)cccc3c2=O)cc1 | 2500 nM | 910 nM |  |
|  | CC(C)[C@H]1CN(c2nc3cc(F)ccc3c(=O)n2-c2ccc(C(F)(F)F)cc2)CCN1C | 5000 nM | > 30000 nM |  |
| 1.9% | CCOC(=O)c1ccc(-n2c(N3CCN(C(C)C)CC3)nc3c(F)cccc3c2=O)cc1 |  |  |  |
| 1.8% | CN1CCN(c2nc3cc(F)ccc3c(=O)n2-c2ccc(C(F)(F)F)cc2)CC1=O |  |  |  |
| 0% | COc1ccc(-n2c(N(C)CCN(C)C)nc3cc(F)ccc3c2=O)cc1 |  |  |  |
| 1.2% | CN1CCN(c2nc3cc(F)ccc3c(=O)n2-c2ccc(C(F)(F)F)cc2)CC12CC2 |  |  |  |
|  | CN1CCN(c2nc3ccc(F)cc3c(=O)n2-c2ccc(OC(F)(F)F)cc2)CC1 | 2500 nM | 2060 nM | Activity [3]: 5% |
|  | CN1CCN(c2nc3c(F)cccc3c(=O)n2-c2ccc(Cc3ccccc3)cc2)CC1 | 312 nM | 670 nM | Activity [3]: 1.5%; solubility [4]: 553 µg/mL (≈ 1290 µM) |
| 29.4% | CCOC(=O)c1ccc(-n2c(N3CCN(C)CC3)nc3c(Cl)cccc3c2=O)cc1 |  |  |  |
|  | CCOC(=O)c1ccc(-n2c(N3CCN(C)CC3)nc3c(F)cccc3c2=O)cc1 | 625 nM | 920 nM |  |

| SMILES | Activity [7] | ECmax [1] | EC50 [2] | also measured |
| --- | --- | --- | --- | --- |
| COc1cccc2c(=O)n(-c3ccc(C)cc3)c(N3CCN(C)CC3)nc12 | 1.3% |  |  |  |
| Cc1ccc(-n2c(N3CCN(C)CC3)nc3c(Cl)cccc3c2=O)cc1 | 9% |  |  |  |
| CCN1CCN(c2nc3cc(F)ccc3c(=O)n2-c2ccc(OC)cc2)CC1 | 41% |  | 12200 nM |  |
| COc1ccc(-n2c(N3CCNCC3)nc3cc(F)ccc3c2=O)cc1 | 1.8% |  |  |  |
| Cc1ccccc1-n1c(N2CCN(C)CC2)nc2c(Cl)cccc2c1=O | 0.4% |  |  |  |
| Cc1cccc(-n2c(N3CCN(C)CC3)nc3c(Cl)cccc3c2=O)c1 | 1.5% |  |  |  |
| COc1ccc(-n2c(N3CCN(C)CC3)nc3ccccc3c2=O)cc1 | 13.2% |  |  |  |
| CN1CCN(c2nc3c(Cl)cccc3c(=O)n2-c2ccc(Cl)cc2)CC1 | 19.9% |  |  | ECmax [22]: 19% |
| COc1ccc(-n2c(N3CCN(C)CC3)nc3cc(F)ccc3c2=O)cc1 | 42.2% | 5000 nM | 4700 nM |  |
